{
  "source": "ChEMBL document CHEMBL4304739",
  "about": "“Discovery of 3-(Indol-5-yl)-indazole Derivatives as Novel Myeloid Differentiation Protein 2/Toll-like Receptor 4 Antagonists for Treatment of Acute Lung Injury” (J Med Chem, 2019)",
  "key": {"Peritoneal macrophage": {"tested_on": "Peritoneal macrophage", "assay": "Cytotoxicity against ICR mouse peritoneal macrophages assessed as reduction in cell viability up to 20 uM measured after 24 hrs by MTT assay", "format": "cell-based", "method_in_brief": "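Peritoneal macrophages from ICR mice, 2.0×10^4 cells/well in DMEM with 10% FBS. Cells exposed to compound for 24 h, then MTT (5 mg/ml in 0.9% NaCl) added for 4 h at 37 °C in 5% CO2. Absorbance read at 490 nm; final DMSO 0.1%.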"}, "Mus musculus [1]": {"tested_on": "Mus musculus", "assay": "Antiinflammatory activity in LPS-induced C57BL/6 mouse model of acute lung injury assessed as reduction in airspace inflammation at 5 to 10 mg/kg, iv pretreated for 15 mins followed by LPS stimulation and measured after 6 hrs by H and E staining-based microscopic analysis", "format": "functional, organism-based", "method_in_brief": "(§1)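 Male C57BL/6 mice (18−22 g; n=8 per group). Compound in 0.1% CMC-Na given by tail vein injection 15 min before intraperitoneal LPS (20 mg/kg); controls received saline. Mice were sacrificed 6 h after LPS, and serum and lung tissue were collected.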"}, "Mus musculus [2]": {"tested_on": "Mus musculus", "assay": "Antiinflammatory activity in LPS-induced C57BL/6 mouse model of acute lung injury assessed as reduction in TNFalpha level at 5 to 10 mg/kg, iv pretreated for 15 mins followed by LPS stimulation and measured after 6 hrs by ELISA", "format": "functional, organism-based", "method_in_brief": "as §1"}, "Mus musculus [3]": {"tested_on": "Mus musculus", "assay": "Antiinflammatory activity in LPS-induced C57BL/6 mouse model of acute lung injury assessed as reduction in IL6 mRNA level at 10 mg/kg, iv pretreated for 15 mins followed by LPS stimulation and measured after 6 hrs by SYBR green staining-based qRT-PCR analysis", "format": "functional, organism-based", "method_in_brief": "(§2)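 Total lung RNA extracted, with DNase I removal of residual DNA. Quantitative PCR with mouse gene primers; each gene normalized to β-actin. C57BL/6 mice given compound iv 15 min before intraperitoneal LPS (20 mg/kg) and killed at 6 h.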"}, "Mus musculus [4]": {"tested_on": "Mus musculus", "assay": "Antiinflammatory activity in LPS-induced C57BL/6 mouse model of acute lung injury assessed as reduction in COX2 mRNA level at 10 mg/kg, iv pretreated for 15 mins followed by LPS stimulation and measured after 6 hrs by SYBR green staining-based qRT-PCR analysis", "format": "functional, organism-based", "method_in_brief": "as §2"}, "[5]": {"biological_target": "Tyrosine-protein kinase ABL1 (Homo sapiens) (UniProt P00519)", "sequence (P00519 whole entry, the tested form may be a part)": "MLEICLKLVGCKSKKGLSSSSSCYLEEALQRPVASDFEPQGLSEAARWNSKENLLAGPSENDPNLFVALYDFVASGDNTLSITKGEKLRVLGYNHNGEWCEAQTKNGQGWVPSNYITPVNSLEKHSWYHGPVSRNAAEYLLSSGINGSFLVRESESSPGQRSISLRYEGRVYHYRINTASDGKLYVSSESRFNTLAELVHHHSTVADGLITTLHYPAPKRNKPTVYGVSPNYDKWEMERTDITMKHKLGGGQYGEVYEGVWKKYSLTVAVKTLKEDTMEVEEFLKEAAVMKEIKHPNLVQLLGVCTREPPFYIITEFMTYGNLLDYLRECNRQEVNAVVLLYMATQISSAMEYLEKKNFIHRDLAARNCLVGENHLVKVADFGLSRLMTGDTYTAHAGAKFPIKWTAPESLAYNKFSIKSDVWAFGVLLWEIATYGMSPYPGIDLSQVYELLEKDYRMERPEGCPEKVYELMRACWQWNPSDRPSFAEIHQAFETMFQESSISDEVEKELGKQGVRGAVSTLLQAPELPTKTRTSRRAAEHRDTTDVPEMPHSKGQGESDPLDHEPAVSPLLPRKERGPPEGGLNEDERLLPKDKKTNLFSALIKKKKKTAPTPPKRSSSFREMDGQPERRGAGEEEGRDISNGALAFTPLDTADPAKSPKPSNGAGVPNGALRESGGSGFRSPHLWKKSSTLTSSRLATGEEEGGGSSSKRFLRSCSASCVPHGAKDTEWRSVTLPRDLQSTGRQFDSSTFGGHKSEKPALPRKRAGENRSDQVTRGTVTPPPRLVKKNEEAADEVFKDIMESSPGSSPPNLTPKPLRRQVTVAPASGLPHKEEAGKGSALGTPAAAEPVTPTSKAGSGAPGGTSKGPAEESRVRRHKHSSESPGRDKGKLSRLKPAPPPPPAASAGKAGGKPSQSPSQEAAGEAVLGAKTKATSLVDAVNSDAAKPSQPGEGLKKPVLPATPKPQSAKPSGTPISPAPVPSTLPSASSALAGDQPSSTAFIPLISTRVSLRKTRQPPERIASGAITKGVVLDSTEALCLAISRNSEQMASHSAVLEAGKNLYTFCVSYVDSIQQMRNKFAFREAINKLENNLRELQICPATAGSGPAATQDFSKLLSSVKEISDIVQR", "assay": "Inhibition of wild-type human phosphorylated ABL1 (S229 to K512 residues) expressed in mammalian expression system at 1 uM by Kinomescan method", "method_in_brief": "(§3)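 Single-concentration screen at 1 μM on the KINOMEscan panel (98 kinases), run by the platform provider. Results are given as percent of control: % Ctrl = [(test signal − positive control signal)/(negative control signal − positive control signal)] × 100. DMSO serves as negative control (100% Ctrl) and a control compound as positive control (0% Ctrl). Lower values mean stronger binding hits.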"}, "[6]": {"biological_target": "Cyclin-dependent kinase 19 (Homo sapiens) (UniProt Q9BWU1)", "sequence (Q9BWU1 whole entry, the tested form may be a part)": "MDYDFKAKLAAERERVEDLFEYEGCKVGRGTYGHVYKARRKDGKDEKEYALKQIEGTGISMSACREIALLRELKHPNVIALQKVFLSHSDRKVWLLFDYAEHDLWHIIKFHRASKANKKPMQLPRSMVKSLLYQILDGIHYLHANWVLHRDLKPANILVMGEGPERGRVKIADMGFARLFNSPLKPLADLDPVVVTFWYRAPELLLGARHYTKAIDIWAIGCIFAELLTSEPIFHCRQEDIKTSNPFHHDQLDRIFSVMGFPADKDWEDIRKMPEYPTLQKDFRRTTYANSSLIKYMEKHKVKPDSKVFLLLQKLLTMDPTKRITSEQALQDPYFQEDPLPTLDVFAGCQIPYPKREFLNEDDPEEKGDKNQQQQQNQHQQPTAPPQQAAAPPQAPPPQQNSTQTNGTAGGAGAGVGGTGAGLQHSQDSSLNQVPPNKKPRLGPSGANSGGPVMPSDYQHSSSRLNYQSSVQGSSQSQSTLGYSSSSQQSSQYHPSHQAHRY", "assay": "Inhibition of wild-type human partial length CDK11 (M1 to N360 residues) expressed in bacterial expression system at 1 uM by Kinomescan method", "method_in_brief": "(§4)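 Binding-competition screen on the KINOMEscan platform, run by the provider, with the test compound at 1 μM. Readout is percent of control: (test signal − positive control signal)/(negative control signal − positive control signal) × 100. The DMSO negative control is set as 100% Ctrl and a control compound as 0% Ctrl. Lower values mean stronger hits.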"}, "[7]": {"biological_target": "Macrophage colony-stimulating factor 1 receptor (Homo sapiens) (UniProt P07333)", "assay": "Inhibition of wild-type human partial length CSF1R (I564 to S939 residues) expressed in bacterial expression system at 1 uM by Kinomescan method", "method_in_brief": "as §4"}, "[8]": {"biological_target": "Receptor tyrosine-protein kinase erbB-2 (Homo sapiens) (UniProt P04626)", "sequence (P04626 whole entry, the tested form may be a part)": "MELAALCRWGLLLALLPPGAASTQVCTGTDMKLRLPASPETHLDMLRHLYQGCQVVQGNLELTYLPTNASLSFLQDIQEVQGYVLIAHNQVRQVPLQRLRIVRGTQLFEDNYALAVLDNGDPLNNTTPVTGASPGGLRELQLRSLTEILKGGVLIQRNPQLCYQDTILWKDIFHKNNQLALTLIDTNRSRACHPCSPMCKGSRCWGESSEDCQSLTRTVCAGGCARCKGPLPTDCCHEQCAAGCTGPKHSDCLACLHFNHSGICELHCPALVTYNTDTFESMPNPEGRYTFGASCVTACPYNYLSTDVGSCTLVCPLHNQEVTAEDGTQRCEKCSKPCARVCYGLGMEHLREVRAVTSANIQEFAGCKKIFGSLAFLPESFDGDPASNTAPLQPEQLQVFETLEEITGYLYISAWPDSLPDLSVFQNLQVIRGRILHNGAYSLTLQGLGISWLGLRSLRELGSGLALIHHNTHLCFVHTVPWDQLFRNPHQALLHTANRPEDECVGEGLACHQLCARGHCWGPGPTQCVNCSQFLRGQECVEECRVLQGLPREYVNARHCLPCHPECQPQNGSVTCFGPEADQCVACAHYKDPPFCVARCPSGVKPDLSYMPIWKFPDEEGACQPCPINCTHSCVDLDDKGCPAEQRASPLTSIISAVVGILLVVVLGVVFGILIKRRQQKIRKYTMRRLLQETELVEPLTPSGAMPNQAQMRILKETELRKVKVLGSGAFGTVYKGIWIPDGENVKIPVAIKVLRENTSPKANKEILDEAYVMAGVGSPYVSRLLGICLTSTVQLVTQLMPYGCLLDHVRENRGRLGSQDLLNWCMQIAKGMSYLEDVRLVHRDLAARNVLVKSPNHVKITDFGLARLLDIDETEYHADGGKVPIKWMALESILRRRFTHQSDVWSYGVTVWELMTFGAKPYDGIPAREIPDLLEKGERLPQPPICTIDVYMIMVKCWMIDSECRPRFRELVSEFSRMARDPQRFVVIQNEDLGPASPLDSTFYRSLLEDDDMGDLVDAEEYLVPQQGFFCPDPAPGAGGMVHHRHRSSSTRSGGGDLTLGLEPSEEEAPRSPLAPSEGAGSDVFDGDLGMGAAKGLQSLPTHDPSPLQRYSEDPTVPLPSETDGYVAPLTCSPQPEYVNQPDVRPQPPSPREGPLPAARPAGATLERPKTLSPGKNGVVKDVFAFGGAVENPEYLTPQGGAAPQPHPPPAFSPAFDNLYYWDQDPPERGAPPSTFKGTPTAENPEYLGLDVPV", "assay": "Inhibition of wild-type human partial length ERBB2 (K646 to V1225 residues) expressed in mammalian expression system at 1 uM by Kinomescan method", "method_in_brief": "as §4"}, "[9]": {"biological_target": "Inhibitor of nuclear factor kappa-B kinase subunit beta (Homo sapiens) (UniProt O14920)", "assay": "Inhibition of wild-type human full length IKK-beta (M1 to S756 residues) expressed in mammalian expression system at 1 uM by Kinomescan method", "method_in_brief": "(§5)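 KINOMEscan competition binding screen at 1 μM compound. Results reported as % of control = (test − positive control)/(DMSO negative control − positive control) × 100, where lower values mean stronger hits.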"}, "[10]": {"biological_target": "Mitogen-activated protein kinase kinase kinase 9 (Homo sapiens) (UniProt P80192)", "assay": "Inhibition of wild-type human partial length MLK1 (V88 to W426 residues) expressed in bacterial expression system at 1 uM by Kinomescan method", "method_in_brief": "as §4"}, "[11]": {"biological_target": "Mitogen-activated protein kinase 14 (Homo sapiens) (UniProt Q16539)", "assay": "Inhibition of wild-type human full length p38-alpha (M1 to S360 residues) expressed in bacterial expression system at 1 uM by Kinomescan method", "method_in_brief": "as §5"}, "[12]": {"biological_target": "Mitogen-activated protein kinase 11 (Homo sapiens) (UniProt Q15759)", "assay": "Inhibition of wild-type human full length p38-beta (M1 to Q364 residues) expressed in bacterial expression system at 1 uM by Kinomescan method", "method_in_brief": "as §5"}, "[13]": {"biological_target": "3-phosphoinositide-dependent protein kinase 1 (Homo sapiens) (UniProt O15530)", "assay": "Inhibition of wild-type human full length PDPK1 (M1 to Q556 residues) expressed in bacterial expression system at 1 uM by Kinomescan method", "method_in_brief": "as §5"}, "[14]": {"biological_target": "Phosphatidylinositol 4-phosphate 3-kinase C2 domain-containing subunit beta (Homo sapiens) (UniProt O00750)", "assay": "Inhibition of wild-type human partial length PIK3C2B (M1 to L1634 residues) expressed in mammalian expression system at 1 uM by Kinomescan method", "method_in_brief": "as §4"}, "[15]": {"biological_target": "cAMP-dependent protein kinase catalytic subunit alpha (Homo sapiens) (UniProt P17612)", "assay": "Inhibition of wild-type human partial length PKAC-alpha (G10 to F351 residues) expressed in bacterial expression system at 1 uM by Kinomescan method", "method_in_brief": "as §4"}, "[16]": {"biological_target": "Serine/threonine-protein kinase PLK3 (Homo sapiens) (UniProt Q9H4B4)", "sequence (Q9H4B4 whole entry, looked up, the tested form may be a part)": "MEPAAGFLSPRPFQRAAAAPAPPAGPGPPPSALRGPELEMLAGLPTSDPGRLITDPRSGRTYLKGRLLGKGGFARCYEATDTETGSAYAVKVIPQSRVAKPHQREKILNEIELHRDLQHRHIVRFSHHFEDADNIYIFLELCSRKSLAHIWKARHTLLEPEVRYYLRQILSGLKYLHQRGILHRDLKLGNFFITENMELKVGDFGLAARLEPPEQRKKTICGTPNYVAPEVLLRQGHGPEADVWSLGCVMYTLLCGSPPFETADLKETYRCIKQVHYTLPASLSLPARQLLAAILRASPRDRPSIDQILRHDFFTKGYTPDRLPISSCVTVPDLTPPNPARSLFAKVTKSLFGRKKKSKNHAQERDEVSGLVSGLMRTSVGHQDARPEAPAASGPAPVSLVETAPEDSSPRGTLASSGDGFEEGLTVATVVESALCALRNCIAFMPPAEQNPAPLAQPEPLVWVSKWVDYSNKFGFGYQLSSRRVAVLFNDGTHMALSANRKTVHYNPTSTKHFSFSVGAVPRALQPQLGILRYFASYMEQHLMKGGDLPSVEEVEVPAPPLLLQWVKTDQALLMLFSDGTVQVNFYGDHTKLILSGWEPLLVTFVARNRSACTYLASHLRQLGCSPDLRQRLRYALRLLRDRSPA", "assay": "Inhibition of wild-type human partial length PLK3 (A42 to L334 residues) expressed in mammalian expression system at 1 uM by Kinomescan method", "method_in_brief": "as §4"}, "[17]": {"biological_target": "Proto-oncogene tyrosine-protein kinase receptor Ret (Homo sapiens) (UniProt P07949)", "assay": "Inhibition of wild-type human partial length RET (E713 to D1014 residues) expressed in bacterial expression system at 1 uM by Kinomescan method", "method_in_brief": "as §4"}, "[18]": {"biological_target": "Testis-specific serine/threonine-protein kinase 1 (Homo sapiens) (UniProt Q9BXA7)", "sequence (Q9BXA7 whole entry, the tested form may be a part)": "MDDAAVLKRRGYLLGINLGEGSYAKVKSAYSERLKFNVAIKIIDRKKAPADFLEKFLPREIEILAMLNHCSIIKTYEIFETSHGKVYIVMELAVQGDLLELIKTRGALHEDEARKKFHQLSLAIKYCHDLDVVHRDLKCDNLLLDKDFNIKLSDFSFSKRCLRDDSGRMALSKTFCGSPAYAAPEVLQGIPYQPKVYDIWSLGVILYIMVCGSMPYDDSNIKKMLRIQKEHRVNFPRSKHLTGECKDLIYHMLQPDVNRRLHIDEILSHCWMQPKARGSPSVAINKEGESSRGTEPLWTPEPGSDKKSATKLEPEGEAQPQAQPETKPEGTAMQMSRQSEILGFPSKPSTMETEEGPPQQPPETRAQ", "assay": "Inhibition of wild-type human full length TSSK1B (M1 to Q367 residues) expressed in bacterial expression system at 1 uM by Kinomescan method", "method_in_brief": "as §5"}, "[19]": {"biological_target": "Serine/threonine-protein kinase 32C (Homo sapiens) (UniProt Q86UX6)", "sequence (Q86UX6 whole entry, the tested form may be a part)": "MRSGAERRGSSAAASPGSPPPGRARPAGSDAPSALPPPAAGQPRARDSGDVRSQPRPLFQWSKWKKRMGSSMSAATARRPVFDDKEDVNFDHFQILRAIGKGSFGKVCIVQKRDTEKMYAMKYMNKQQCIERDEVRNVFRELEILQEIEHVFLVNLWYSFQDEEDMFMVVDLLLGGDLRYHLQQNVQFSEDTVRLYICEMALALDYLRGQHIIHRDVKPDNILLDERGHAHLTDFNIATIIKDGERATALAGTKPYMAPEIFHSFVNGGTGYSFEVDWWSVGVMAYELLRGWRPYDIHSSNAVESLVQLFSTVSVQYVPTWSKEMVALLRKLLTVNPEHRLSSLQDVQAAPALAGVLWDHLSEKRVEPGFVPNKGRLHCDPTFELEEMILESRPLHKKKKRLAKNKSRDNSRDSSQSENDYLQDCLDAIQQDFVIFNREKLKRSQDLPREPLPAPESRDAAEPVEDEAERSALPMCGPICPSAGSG", "assay": "Inhibition of wild-type human partial length YANK3 (M68 to G486 residues) expressed in bacterial expression system at 1 uM by Kinomescan method", "method_in_brief": "as §3"}, "[20]": {"biological_target": "Tyrosine-protein kinase ZAP-70 (Homo sapiens) (UniProt P43403)", "sequence (P43403 whole entry, the tested form may be a part)": "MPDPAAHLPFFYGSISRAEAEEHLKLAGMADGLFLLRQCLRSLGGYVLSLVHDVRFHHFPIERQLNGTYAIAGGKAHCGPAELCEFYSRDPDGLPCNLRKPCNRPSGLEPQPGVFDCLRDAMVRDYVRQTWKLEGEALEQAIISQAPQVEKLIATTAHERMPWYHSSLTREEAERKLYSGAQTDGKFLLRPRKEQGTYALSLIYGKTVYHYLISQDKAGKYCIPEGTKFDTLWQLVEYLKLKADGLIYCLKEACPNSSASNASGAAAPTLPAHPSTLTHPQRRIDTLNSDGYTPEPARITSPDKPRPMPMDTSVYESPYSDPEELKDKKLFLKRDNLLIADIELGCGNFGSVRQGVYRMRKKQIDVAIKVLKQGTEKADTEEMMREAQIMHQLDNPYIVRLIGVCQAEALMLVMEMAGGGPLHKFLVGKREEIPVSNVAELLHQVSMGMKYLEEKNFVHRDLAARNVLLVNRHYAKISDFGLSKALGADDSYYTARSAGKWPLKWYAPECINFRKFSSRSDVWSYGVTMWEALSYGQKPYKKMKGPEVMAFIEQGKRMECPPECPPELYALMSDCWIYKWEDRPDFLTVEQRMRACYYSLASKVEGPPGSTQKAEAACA", "assay": "Inhibition of wild-type human partial length ZAP70 (D20 to G299 residues) expressed in mammalian expression system at 1 uM by Kinomescan method", "method_in_brief": "as §3"}},
  "note": "Calls of active or inactive are those of the source. The calls are words filed in the database; no cut-off is given here.",
  "data": [
    {"compound": "O=C(Nc1ccc2[nH]nc(-c3ccc4[nH]ccc4c3)c2c1)c1c(Cl)cccc1Cl", "values": [
      {"measurement": "Activity", "setting": "Peritoneal macrophage", "value": "Non-Toxic"},
      {"measurement": "Activity", "setting": "Mus musculus [1]", "value": "Active"},
      {"measurement": "Activity", "setting": "Mus musculus [2]", "value": "Active"},
      {"measurement": "Activity", "setting": "Mus musculus [3]", "value": "Active"},
      {"measurement": "Activity", "setting": "Mus musculus [4]", "value": "Active"},
      {"measurement": "inhibition", "setting": "[5]", "value": "inactive"},
      {"measurement": "inhibition", "setting": "[6]", "value": "inactive"},
      {"measurement": "inhibition", "setting": "[7]", "value": "inactive"},
      {"measurement": "inhibition", "setting": "[8]", "value": "inactive"},
      {"measurement": "inhibition", "setting": "[9]", "value": "inactive"},
      {"measurement": "inhibition", "setting": "[10]", "value": "inactive"},
      {"measurement": "inhibition", "setting": "[11]", "value": "inactive"},
      {"measurement": "inhibition", "setting": "[12]", "value": "inactive"},
      {"measurement": "inhibition", "setting": "[13]", "value": "inactive"},
      {"measurement": "inhibition", "setting": "[14]", "value": "inactive"},
      {"measurement": "inhibition", "setting": "[15]", "value": "inactive"},
      {"measurement": "inhibition", "setting": "[16]", "value": "inactive"},
      {"measurement": "inhibition", "setting": "[17]", "value": "inactive"},
      {"measurement": "inhibition", "setting": "[18]", "value": "inactive"},
      {"measurement": "inhibition", "setting": "[19]", "value": "inactive"},
      {"measurement": "inhibition", "setting": "[20]", "value": "inactive"}
    ]}
  ]
}
